Results on 1 substance are retold here after ChEMBL document CHEMBL3779860, “A Designed Tryptophan- and Lysine/Arginine-Rich Antimicrobial Peptide with Therapeutic Potential for Clinical Antibiotic-Resistant Candida albicans Vaginitis” (J Med Chem, 2016).

What all share (format): functional
Assay [1] concerns Candida albicans. The experiment in a line: Antimicrobial activity against antibiotic resistant Candida albicans clinical isolate 08032710 compound treated in NaCl solution measured after 36 hrs by disc diffusion method. As to conditions: isolate 08032710, 36 h. The gist of the method:
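Salt-tolerance test: peptide at 2 mg/mL was prepared in sterile ddH2O, in 150 mM NaCl, or in PBS (150 mM NaCl, 2.7 mM KCl, 1.5 mM KH2PO4, 8 mM K2HPO4, pH 7.2). Anti-C. albicans activity was then assessed by inhibition zone on Sabouraud medium with 0.7% agar.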
(In general: Agar diffusion results depend on both activity and mobility in agar.)

Assay [2] relates to Candida albicans. The experiment in a line: Antimicrobial activity against antibiotic resistant Candida albicans clinical isolate 08030809 assessed as clone count at MIC after 1 hr by colony counting assay (reference value: 228 +/- 23 CFU).
For another assay, the system named is Escherichia coli. Briefly: Antimicrobial activity against Escherichia coli ATCC 25922 assessed as inhibition of […] growth after 16 hrs by broth dilution method. To be noted: ATCC 25922, 16 h. The gist of the method: (§1)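 Broth dilution in LB broth; 100 µL of 2 × 10^5 CFU/mL bacterial suspension plus 10 µL sample (stock series in 0.9% NaCl) in 90 µL broth, 37°C for 16 h. Growth read as A600; MIC is the lowest concentration completely inhibiting growth. Mean of three independent experiments run in duplicate.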
(In general: Broth dilution looks for growth in wells or tubes with falling amounts of substance.)

A further assay concerns Staphylococcus aureus. Briefly: Antimicrobial activity against Staphylococcus aureus ATCC 2592 assessed as inhibition of […] growth after 16 hrs by broth dilution method. As to conditions: ATCC 2592, 16 h. The gist of the method:
as §1

The subject of assay [3] is Candida albicans. The experiment in a line: Antimicrobial activity against antibiotic resistant Candida albicans clinical isolate 08030809 assessed as clone count at MIC after 12 hrs by colony counting assay (reference value: 54153 +/- 8769 CFU).
Assay [4] has as its system Candida albicans. Briefly: Antimicrobial activity against antibiotic resistant Candida albicans clinical isolate 08030809 assessed as clone count at 10 times MIC after 6 hrs by colony counting assay (reference value: 14536 +/- 2467 CFU).
Assay [5] deals with Candida albicans. The experiment in a line: Antimicrobial activity against antibiotic resistant Candida albicans clinical isolate 08030809 assessed as clone count at 10 times MIC after 30 mins by colony counting assay (reference value: 156 +/- 16 CFU).
In assay [6] the test system is Candida albicans. Briefly: Antimicrobial activity against antibiotic resistant Candida albicans clinical isolate 08030809 in mouse vaginitis model assessed as decrease in colony count in lavage liquid of vagina at 20 ug administered as intravaginal instillation measured on day 11.
For assay [7], the system named is Candida albicans. Briefly: Antimicrobial activity against antibiotic resistant Candida albicans clinical isolate 08030809 in mouse vaginitis model assessed as decrease in colony count in lavage liquid of vagina at 50 ug administered as intravaginal instillation measured on day 16.

What is called MIC is the smallest concentration in the dilution series that meets the test's criterion for growth inhibition. For H-VKRWKKWRWKWKKWV-NH2, the MIC against Candida albicans [1] worked out at 2.79 µg/mL; in the assay with Escherichia coli, 9.38 µg/mL; with Staphylococcus aureus, 1.17 µg/mL. The Activity with Candida albicans [2], with Candida albicans [3], in the assay with Candida albicans [4] and in the assay on Candida albicans [5] was 0 CFU throughout. For the same substance, the results for the “inhibition (INH)” value in the assay with Candida albicans [6] and in the assay with Candida albicans [7] were 37% and 83%, respectively.
